Bioassay records from PubChem.
Most compounds without a hit are left out; they make up all but 9.8% or so of the library.
PMI act = activators of human PMI, primary screen, biochemical, fluorescence intensity, near-Km mannose 6-phosphate; Mannose-6-phosphate isomerase (Homo sapiens), P34949; purified human PMI, coupled resazurin fluorescence, 20 min; stronger effect = higher value; 1 = vehicle control, 0 substrate-free wells; activation factor at 20 µM; actives 0.005% (n = 190,000); AID 1214, 2008;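 active means activation factor of 2 or more at 20 µM, relative to plate controls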
Target sequence (P34949 whole entry, looked up): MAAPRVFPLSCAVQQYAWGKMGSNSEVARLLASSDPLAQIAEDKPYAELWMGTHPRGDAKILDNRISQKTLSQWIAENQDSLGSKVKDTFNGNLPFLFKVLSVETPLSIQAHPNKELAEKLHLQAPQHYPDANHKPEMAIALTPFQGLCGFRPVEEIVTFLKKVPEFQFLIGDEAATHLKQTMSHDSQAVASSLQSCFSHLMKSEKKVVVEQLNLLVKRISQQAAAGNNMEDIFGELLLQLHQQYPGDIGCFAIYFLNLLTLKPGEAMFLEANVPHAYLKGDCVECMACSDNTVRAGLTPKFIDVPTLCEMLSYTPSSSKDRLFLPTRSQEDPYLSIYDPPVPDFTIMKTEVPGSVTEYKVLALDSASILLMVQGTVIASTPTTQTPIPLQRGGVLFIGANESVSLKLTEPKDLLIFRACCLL
Calpain2 inh = inhibitors of pig calpain II, primary screen, biochemical, fluorogenic peptide substrate, 1536-well; purified calpain II, 30 min; inhibition, % at 16 µM; actives 0.37% (n = 220,000);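 active means inhibition above about 50%, limit read from the data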
Rad51 HR inh = human RAD51 strand exchange inhibitors, primary screen, biochemical, fluorescence; DNA repair protein RAD51 homolog 1 (Homo sapiens), Q06609; hRad51 DNA strand exchange, fluorescence dequenching; inhibition, % at 10 µM; actives 0.085% (n = 200,000);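 active means inhibition above 40% at the single screening dose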;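 further: 0% = DMSO control wells and 100% = blanks with heterologous ssDNA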
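Test system – preformed human Rad51 ssDNA filaments · Reagent – Donor/quencher-labelled 47-bp dsDNA substrate · Incubation – 37 °C 15-min filament assembly, 30-min compound preincubation, 15-min exchange · Signal – FRET fluorescence dequenching, excitation 485 nm, emission 520 nm · Read-out – percent inhibition from fluorescence, normalised to plate control and blank means · Benchmarks – plate control and blank wells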
WT yeast gro inh = growth inhibition of WT strain, primary screen, mitochondrial fusion inhibitor project, WT and mutant strains, chemical genetic; mitochondrial fusion phenotypic screen; inhibition, % at 10 µM; actives 2.1% (n = 190,000); in the data active means inhibition above about 58%; tested in S. cerevisiae
Lmaj promast = Leishmania major promastigote growth inhibition, primary screen; AID 1063, 2008; actives 9% (n = 200,000); Leishmania major promastigotes, resazurin fluorescence viability; inhibition, % at 10 µM; in the data active means inhibition above about 50%;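 further: promastigotes grown with compound for 44 hours at 28 °C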
PMI act satM6P = human PMI activators, high substrate, primary screen, biochemical, fluorescence intensity, near-saturating mannose 6-phosphate. coupled PMI enzyme assay, resazurin fluorescence, 20 min; stronger effect = higher value; 1 = untreated enzyme, 0 = substrate-free blank. activation factor at 20 µM. actives 0.34% (n = 190,000);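 active means activation factor of 2 or more at 20 µM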
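Material: human phosphomannose isomerase with PGI, G6PDH, diaphorase coupling enzymes. Quantity: 15 ng/mL PMI. Medium: HEPES pH 7.4 buffer with MgCl2 and Tween-20. Reagent: Near-saturating mannose-6-phosphate, 1.0 mM. Compound: 20 µM single dose. Times: enzyme reaction with compound 20 min at room temperature. Detection: resorufin fluorescence at Ex 544/Em 590 nm.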
Active calls of the source: *.

Results for CCOC(=O)CSc1n[nH]c(-c2cccnc2)n1 ?
PMI act: 1; Calpain2 inh: 20; WT yeast gro inh: 95*; Lmaj promast: -6; PMI act satM6P: 1

How did COc1cccc(C(=O)N/N=C(/CCC(=O)O)c2ccccc2)c1 do in these assays?
PMI act: 1; Calpain2 inh: -4; Rad51 HR inh: 7; WT yeast gro inh: -6; Lmaj promast: 41; PMI act satM6P: 1.1

How did CC(C)(C)C(=O)NNC(=O)c1cc2sccc2s1 do in these assays?
Calpain2 inh: 4; Rad51 HR inh: -6

What do the screens show for `CC(C)/C(=N\NC(=O)Nc1ccccc1)c1ccccc1`?
PMI act: 1; Calpain2 inh: 18; Rad51 HR inh: -1; WT yeast gro inh: 24; Lmaj promast: 4; PMI act satM6P: 1

What do the screens show for `O=S(=O)(NCCNc1ncc(C(F)(F)F)cc1Cl)C(F)(F)F`?
PMI act: 0.9; Calpain2 inh: -38; Rad51 HR inh: 15; WT yeast gro inh: 83*; Lmaj promast: -4; PMI act satM6P: 0.9

What do the screens show for `CCc1ccc(NC2=CC(=O)CC(c3ccco3)C2)cc1` (stereo not drawn)?
PMI act: 1.1; Calpain2 inh: 5; Rad51 HR inh: 8; Lmaj promast: 63*; PMI act satM6P: 0.9

What do the screens show for `N#CC1=C(N)N(c2ccc(F)cc2)C2=C(C1c1ccc(O)cc1)S(=O)(=O)CC2` (stereo not drawn)?
PMI act: 1.2; Calpain2 inh: 11; Rad51 HR inh: -18; WT yeast gro inh: 21; Lmaj promast: 0; PMI act satM6P: 0.9

How did N/C(Cc1ccc([N+](=O)[O-])cc1)=N\OC(=O)c1ccc(Br)cc1 do in these assays?
PMI act: 0.9; Calpain2 inh: 7; Rad51 HR inh: 8; WT yeast gro inh: 22; Lmaj promast: 2; PMI act satM6P: 0.9

How did O=C(NC1CCCCC1)C(c1ccc2ncccc2c1)N(Cc1cccs1)C(=O)c1cccs1 (stereo not drawn) do in these assays?
PMI act: 0.9; Calpain2 inh: -23; Rad51 HR inh: 3; WT yeast gro inh: -4; Lmaj promast: 49; PMI act satM6P: 1

What do the screens show for `O=C(O)c1cc(N/N=C/c2ccc(OCc3ccccc3)cc2)ccc1Cl`?
PMI act: 1.7; Calpain2 inh: -64; Rad51 HR inh: -19; WT yeast gro inh: -2; Lmaj promast: -21; PMI act satM6P: 2.5*

How did Cc1cc(C)cc(NC(=O)CSc2ccc(-c3ccco3)nn2)c1 do in these assays?
PMI act: 0.8; Calpain2 inh: -3; Rad51 HR inh: -5; WT yeast gro inh: -10; Lmaj promast: 51*; PMI act satM6P: 0.9

Results for Cc1csc(NC(=O)[C@@H]2CCCN2C(=O)c2cccs2)n1 ?
PMI act: 1; Calpain2 inh: -14; Rad51 HR inh: -1; WT yeast gro inh: 1; Lmaj promast: -4; PMI act satM6P: 1

How did Cc1ccc(-c2csc3ncnc(SCc4ccc(C(=O)O)cc4)c23)cc1 do in these assays?
PMI act: 1; Calpain2 inh: 3; Rad51 HR inh: 4; WT yeast gro inh: 59*; Lmaj promast: -3; PMI act satM6P: 1

Results for COc1ccc2c(N)c(C(=O)NN)[nH]c2c1 ?
Calpain2 inh: -30; Rad51 HR inh: -49

How did O=Nc1c(-c2ccccc2)cc2ccccn12 do in these assays?
PMI act: 1; Calpain2 inh: -15; Rad51 HR inh: 12; WT yeast gro inh: 14; Lmaj promast: 7; PMI act satM6P: 0.9

What do the screens show for `Nc1ncnc(Nc2ccc(S(N)(=O)=O)cc2)n1`?
Calpain2 inh: -12; Rad51 HR inh: -2

What do the screens show for `COc1ccc(-c2cc(C(F)(F)F)n3nc(C(=O)N4CCCCC4)cc3n2)cc1`?
PMI act: 1.1; Calpain2 inh: inactive; Rad51 HR inh: 3; WT yeast gro inh: 9; Lmaj promast: 23; PMI act satM6P: 1

What do the screens show for `CC(NCc1ccc(N(C)C)cc1)C1CC2CCC1C2` (stereo not drawn)?
PMI act: 1; Calpain2 inh: 24; Rad51 HR inh: 0; WT yeast gro inh: 4; Lmaj promast: 98*; PMI act satM6P: 1.1

How did Cc1ccccc1OCCN1C(=O)C(=O)c2cccc(C)c21 do in these assays?
PMI act: 0.9; Calpain2 inh: -1; Rad51 HR inh: 6; WT yeast gro inh: -10; Lmaj promast: -1; PMI act satM6P: 0.9

How did CCn1c(C)nc2cc(C(=O)N/N=C/c3cccc(O)c3O)ccc21 do in these assays?
PMI act: 0.3; Calpain2 inh: -1; WT yeast gro inh: 7; Lmaj promast: 98*; PMI act satM6P: 0.3

How did CCOC(=O)c1ccc(Cl)c(S(=O)(=O)N2CCCC2)c1 do in these assays?
PMI act: 1; Calpain2 inh: -12; Rad51 HR inh: 0; WT yeast gro inh: 6; Lmaj promast: 3; PMI act satM6P: 1

What do the screens show for `O=C(CCN1C(=O)c2cccc3cccc(c23)C1=O)N1CCN(Cc2ccc3c(c2)OCO3)CC1`?
PMI act: 0.9; Calpain2 inh: -41; Rad51 HR inh: -2; WT yeast gro inh: 23; Lmaj promast: 37; PMI act satM6P: 0.9

Results for CC(C)N1CCNCC1 ?
PMI act: 1; Calpain2 inh: -4; Rad51 HR inh: -7; WT yeast gro inh: 14; Lmaj promast: -7; PMI act satM6P: 1

How did O=C(CC1CC2CCC1C2)OCC(=O)c1c[nH]c2ccccc12 (stereo not drawn) do in these assays?
PMI act: 0.9; Calpain2 inh: 79*; Rad51 HR inh: 3; WT yeast gro inh: 31; Lmaj promast: 72*; PMI act satM6P: 0.9

How did O=C(Nc1nnc(-c2ccco2)o1)c1ccc2ccccc2c1 do in these assays?
PMI act: 1.2; Calpain2 inh: 18; Rad51 HR inh: 3; WT yeast gro inh: 52; Lmaj promast: 69*; PMI act satM6P: 1.2

What do the screens show for `O=C(CCN1CCCCC1)Nc1ccccc1`?
PMI act: 1.1; Calpain2 inh: -15; WT yeast gro inh: -2; Lmaj promast: -3; PMI act satM6P: 1

Results for N#CC1=C2SCC(O)(c3ccccc3)N2C(=O)CC1c1cccs1 (stereo not drawn) ?
PMI act: 1; Calpain2 inh: 20; Rad51 HR inh: -5; WT yeast gro inh: 6; Lmaj promast: 90*; PMI act satM6P: 0.8

What do the screens show for `CN1CCN(NC(=O)c2cc(S(=O)(=O)Nc3ccc(Cl)cc3)ccc2Cl)CC1`?
Calpain2 inh: -311
